Results: the M2OR odorant receptor database
Substitutions are numbered along the chain they refer to.

Experiments:
Settings in all cases: stereoisomer not certain
[1] = system: O52J3 T77A V128I Q141L
How it was run: (§1)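 Assay methods differ from source to source, frequently being transient luciferase assays in mammalian cell lines. For each receptor–molecule pair, the label responsive (active) applies when the original authors judged the measured signal statistically different from baseline, and non-responsive (inactive) applies otherwise.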

[2] = system: T1, O52K1 A119T A149T
T1 sequence (whole entry): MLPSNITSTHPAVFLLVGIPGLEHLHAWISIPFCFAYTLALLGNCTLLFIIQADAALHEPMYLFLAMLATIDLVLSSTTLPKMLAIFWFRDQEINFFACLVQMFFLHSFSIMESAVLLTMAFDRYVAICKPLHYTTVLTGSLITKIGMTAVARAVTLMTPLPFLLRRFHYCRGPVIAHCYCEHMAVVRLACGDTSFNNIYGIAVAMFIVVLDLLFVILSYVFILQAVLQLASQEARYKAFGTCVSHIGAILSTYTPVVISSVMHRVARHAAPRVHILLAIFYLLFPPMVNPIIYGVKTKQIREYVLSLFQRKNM
How it was run: as §1

[3] = system: T2, O52K1 Q52R
T2 sequence (whole entry): T1 sequence (whole entry) with Q52R, T119A, T149A
How it was run: as §1

[4] = system: T3, O52L1
T3 sequence (whole entry): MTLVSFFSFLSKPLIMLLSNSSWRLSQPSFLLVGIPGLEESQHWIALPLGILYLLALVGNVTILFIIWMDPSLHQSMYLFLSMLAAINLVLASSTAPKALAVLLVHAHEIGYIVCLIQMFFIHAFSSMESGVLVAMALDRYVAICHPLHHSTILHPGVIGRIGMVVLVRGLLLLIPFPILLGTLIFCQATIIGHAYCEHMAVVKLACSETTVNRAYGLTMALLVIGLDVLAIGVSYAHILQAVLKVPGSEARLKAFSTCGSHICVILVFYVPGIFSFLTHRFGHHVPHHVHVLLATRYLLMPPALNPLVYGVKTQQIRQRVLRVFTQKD
How it was run: as §1

[5] = system: T4, O52M1 S305R
T4 sequence (whole entry): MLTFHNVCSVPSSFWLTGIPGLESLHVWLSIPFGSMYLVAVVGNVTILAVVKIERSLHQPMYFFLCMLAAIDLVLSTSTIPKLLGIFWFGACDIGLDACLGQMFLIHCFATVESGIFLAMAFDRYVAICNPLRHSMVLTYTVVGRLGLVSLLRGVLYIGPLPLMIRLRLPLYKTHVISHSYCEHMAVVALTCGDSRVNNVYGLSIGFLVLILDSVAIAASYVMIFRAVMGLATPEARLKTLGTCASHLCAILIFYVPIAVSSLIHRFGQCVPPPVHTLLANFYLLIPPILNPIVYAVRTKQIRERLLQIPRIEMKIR
How it was run: as §1

[6] = system: T5, O52N1 R167C F247I
T5 sequence (whole entry): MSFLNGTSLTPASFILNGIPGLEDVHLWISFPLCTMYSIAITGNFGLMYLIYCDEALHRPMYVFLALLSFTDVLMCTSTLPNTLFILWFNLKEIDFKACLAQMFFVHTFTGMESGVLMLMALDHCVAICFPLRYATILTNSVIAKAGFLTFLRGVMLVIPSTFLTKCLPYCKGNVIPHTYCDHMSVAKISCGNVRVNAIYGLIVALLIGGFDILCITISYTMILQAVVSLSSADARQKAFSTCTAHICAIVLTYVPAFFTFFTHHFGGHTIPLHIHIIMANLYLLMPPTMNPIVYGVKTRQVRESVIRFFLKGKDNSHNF
How it was run: as §1

[7] = system: T6, O52N2 S249A H264R
T6 sequence (whole entry): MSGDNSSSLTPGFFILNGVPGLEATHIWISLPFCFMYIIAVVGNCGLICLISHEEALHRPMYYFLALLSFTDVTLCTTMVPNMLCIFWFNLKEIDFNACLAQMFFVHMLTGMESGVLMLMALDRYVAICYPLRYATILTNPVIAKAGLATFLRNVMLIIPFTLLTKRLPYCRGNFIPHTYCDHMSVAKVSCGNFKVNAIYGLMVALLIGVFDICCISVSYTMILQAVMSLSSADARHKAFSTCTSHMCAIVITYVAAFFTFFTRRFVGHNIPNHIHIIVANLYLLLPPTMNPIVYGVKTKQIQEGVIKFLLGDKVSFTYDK
How it was run: as §1

[8] = system: T7, O52W1 H239R L254Q
T7 sequence (whole entry): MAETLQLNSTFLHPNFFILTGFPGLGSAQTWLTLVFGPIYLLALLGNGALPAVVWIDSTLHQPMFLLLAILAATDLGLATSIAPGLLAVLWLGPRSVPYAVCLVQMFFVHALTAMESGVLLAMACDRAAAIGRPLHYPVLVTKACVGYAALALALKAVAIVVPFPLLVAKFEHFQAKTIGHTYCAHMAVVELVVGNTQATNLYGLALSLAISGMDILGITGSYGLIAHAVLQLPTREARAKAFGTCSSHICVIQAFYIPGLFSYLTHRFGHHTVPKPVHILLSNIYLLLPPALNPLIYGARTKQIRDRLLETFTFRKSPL
How it was run: as §1

[9] = system: T8, O56A3
T8 sequence (whole entry): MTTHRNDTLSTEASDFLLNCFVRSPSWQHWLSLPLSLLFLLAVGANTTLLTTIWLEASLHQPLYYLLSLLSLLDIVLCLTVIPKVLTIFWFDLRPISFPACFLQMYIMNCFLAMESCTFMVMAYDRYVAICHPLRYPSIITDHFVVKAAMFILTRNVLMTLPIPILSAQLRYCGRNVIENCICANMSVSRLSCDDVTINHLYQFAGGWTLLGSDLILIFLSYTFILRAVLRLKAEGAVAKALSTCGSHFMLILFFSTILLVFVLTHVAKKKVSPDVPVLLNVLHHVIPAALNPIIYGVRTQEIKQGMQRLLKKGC
How it was run: as §1

[10] = system: T9, O56A4 I247A
T9 sequence (whole entry): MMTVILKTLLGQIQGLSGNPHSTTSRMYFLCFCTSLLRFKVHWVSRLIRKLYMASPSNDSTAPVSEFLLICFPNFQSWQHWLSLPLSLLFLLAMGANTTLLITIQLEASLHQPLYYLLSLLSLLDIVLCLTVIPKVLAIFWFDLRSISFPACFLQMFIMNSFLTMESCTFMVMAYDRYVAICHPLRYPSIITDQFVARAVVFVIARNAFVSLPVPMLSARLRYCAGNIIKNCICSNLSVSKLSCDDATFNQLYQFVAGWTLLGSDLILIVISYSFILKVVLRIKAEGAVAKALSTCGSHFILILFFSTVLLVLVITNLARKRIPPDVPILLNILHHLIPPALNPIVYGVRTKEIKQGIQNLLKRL
How it was run: as §1

[11] = system: T10, O56A4 I247V
T10 sequence (whole entry): T9 sequence (whole entry) with A247V
How it was run: as §1

[12] = system: T11, O56A4
T11 sequence (whole entry): T9 sequence (whole entry) with A247I
How it was run: as §1

[13] = system: T12, O56A5 V104L
T12 sequence (whole entry): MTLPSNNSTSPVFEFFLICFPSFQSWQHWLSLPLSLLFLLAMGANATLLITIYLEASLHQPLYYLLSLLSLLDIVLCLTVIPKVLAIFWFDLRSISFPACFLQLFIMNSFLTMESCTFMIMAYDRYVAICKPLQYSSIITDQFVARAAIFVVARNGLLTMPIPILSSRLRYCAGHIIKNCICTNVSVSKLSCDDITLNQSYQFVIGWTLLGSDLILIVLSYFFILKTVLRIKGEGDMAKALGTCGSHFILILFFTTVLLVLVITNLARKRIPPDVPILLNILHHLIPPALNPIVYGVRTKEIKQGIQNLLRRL
How it was run: as §1

[14] = system: T13, O56B1 C106R L214F
T13 sequence (whole entry): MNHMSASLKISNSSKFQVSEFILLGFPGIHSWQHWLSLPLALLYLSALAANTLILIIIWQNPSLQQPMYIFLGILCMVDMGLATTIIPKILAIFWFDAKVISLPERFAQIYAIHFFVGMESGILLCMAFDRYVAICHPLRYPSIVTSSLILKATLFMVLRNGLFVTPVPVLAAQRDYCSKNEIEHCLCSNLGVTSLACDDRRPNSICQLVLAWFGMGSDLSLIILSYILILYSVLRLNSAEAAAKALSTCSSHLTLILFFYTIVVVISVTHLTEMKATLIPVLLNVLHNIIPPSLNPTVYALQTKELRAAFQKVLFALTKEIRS
How it was run: as §1

[15] = system: T14, O56B1 L214F
T14 sequence (whole entry): T13 sequence (whole entry) with R106C
How it was run: as §1

[16] = system: T15, O56B4
T15 sequence (whole entry): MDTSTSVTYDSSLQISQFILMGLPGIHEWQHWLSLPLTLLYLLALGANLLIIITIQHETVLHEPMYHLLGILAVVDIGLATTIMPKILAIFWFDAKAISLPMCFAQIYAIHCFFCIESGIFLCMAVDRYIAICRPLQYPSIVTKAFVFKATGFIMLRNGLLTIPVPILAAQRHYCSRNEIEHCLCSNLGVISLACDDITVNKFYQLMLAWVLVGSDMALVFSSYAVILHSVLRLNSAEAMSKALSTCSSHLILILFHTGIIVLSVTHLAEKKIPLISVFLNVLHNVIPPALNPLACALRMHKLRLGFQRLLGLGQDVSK
How it was run: as §1

[17] = system: T16, O5AC2
T16 sequence (whole entry): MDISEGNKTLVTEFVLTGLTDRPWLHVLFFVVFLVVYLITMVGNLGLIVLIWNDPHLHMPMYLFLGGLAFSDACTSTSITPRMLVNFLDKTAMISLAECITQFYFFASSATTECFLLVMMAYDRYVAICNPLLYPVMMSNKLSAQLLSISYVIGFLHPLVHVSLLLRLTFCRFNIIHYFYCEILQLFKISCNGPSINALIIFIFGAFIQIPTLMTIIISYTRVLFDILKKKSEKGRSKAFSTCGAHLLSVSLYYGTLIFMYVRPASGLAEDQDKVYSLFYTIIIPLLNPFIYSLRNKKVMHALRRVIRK
How it was run: as §1

[18] = system: T17, O5AK2 M92I
T17 sequence (whole entry): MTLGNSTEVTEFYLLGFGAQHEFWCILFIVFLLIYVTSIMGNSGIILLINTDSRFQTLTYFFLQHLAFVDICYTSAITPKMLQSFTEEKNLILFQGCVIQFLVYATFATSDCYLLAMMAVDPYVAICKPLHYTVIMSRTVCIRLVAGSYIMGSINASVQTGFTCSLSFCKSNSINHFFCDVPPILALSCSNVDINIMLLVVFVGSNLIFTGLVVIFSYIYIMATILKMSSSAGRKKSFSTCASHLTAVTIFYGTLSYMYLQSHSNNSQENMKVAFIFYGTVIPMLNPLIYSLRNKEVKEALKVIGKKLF
How it was run: as §1

[19] = system: T18, O5AN1 C142Y L289F
T18 sequence (whole entry): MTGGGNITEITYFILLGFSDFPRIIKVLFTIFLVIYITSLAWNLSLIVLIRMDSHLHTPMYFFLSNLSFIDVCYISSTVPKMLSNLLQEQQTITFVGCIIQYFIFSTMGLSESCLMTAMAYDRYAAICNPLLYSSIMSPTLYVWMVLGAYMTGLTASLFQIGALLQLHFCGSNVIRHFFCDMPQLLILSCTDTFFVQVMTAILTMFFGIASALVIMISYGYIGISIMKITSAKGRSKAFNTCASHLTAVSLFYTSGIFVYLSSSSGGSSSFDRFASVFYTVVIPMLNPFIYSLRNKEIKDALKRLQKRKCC
How it was run: as §1

[20] = system: T19, O5AN1 L289F
T19 sequence (whole entry): T18 sequence (whole entry) with Y142C
How it was run: as §1

Measured: odorant receptor agonist call

CC1=C(O)C(=O)OC1C (stereo not drawn)
inactive: all assays above

CC1=C(O)C(=O)C(C)O1 (stereo not drawn)
inactive: all assays above

Cc1cnc(C)c(C)n1
inactive: all assays above

CCC1OC(=O)C(O)=C1C (stereo not drawn)
inactive: all assays above

CCC1OC(C)=C(O)C1=O (stereo not drawn)
inactive: all assays above

CC1=NC(C)C(C)S1 (stereo not drawn)
inactive: all assays above

CCCC(S)CCOC(C)=O (stereo not drawn)
inactive: all assays above

CCCCCCC=CCCC=O
not listed: [4] | [12]
inactive: all other assays above
